In ChEMBL document CHEMBL1142075, “Two-year assessment of entecavir resistance in Lamivudine-refractory hepatitis B virus patients reveals different clinical outcomes depending on the resistance substitutions present” (Antimicrob Agents Chemother, 2007) one finds EC50 and Inhibition data, which are given here for 1 compound.

SMILES strings stand for the structures.

The test system of test [1] is Hepatitis B virus. The test is described as follows: Inhibition of HBV replication with RT L80I substitution and L180M, M204I background from Lamivudine refractory patient transfected into HepG2 cells. The test is classed as functional, organism-based. The method in brief:
(§1)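 HepG2 cells bulk-transfected with full-length HBV phenotyping plasmids cloned from patient isolates, then seeded into wells with compound titration. DMSO vehicle controls and cloned lab wild-type HBV run in parallel each experiment. At 5 days posttransfection, released virions stripped with Nonidet P-40, captured from medium with anti-HBV core antibody, and extracellular replicated virus quantitated. EC50 = concentration giving 50% inhibition.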

Test [2] concerns Hepatitis B virus. The test is described as follows: Inhibition of HBV replication with RT L229W substitution and L180M, M204V background from Lamivudine refractory patient transfected into HepG2 cells. The test is classed as functional, organism-based. The method in brief:
as §1

Test [3] has as its system Hepatitis B virus. The test is described as follows: Inhibition of HBV replication with RT A200V substitution from Lamivudine refractory patient transfected into HepG2 cells. The test is classed as functional, organism-based. An outline of the steps: as §1
Test [4] has as its system Hepatitis B virus. The test is described as follows: Inhibition of HBV replication with RT L80V substitution and L180M, M204V background from Lamivudine refractory patient transfected into HepG2 cells. The test is classed as functional, organism-based. An outline of the steps:
as §1

The subject of test [5] is Hepatitis B virus. The test is described as follows: Inhibition of HBV replication with RT A181T substitution and V173L, L180M, M204V background from Lamivudine refractory patient transfected into HepG2 cells.
The subject of test [6] is Hepatitis B virus. The test is described as follows: Inhibition of HBV replication with RT K168E substitution and M204I background from Lamivudine refractory patient transfected into HepG2 cells. The test is classed as functional. An outline of the steps: as §1
The subject of test [7] is Hepatitis B virus. The test is described as follows: Inhibition of HBV replication with RT Q267Stop substitution and L180M, M204V background from Lamivudine refractory patient transfected into HepG2 cells. The test is classed as functional. An outline of the steps:
as §1

For test [8], the system named is Hepatitis B virus. The test is described as follows: Inhibition of HBV replication with RT A200V substitution and M204I background from Lamivudine refractory patient transfected into HepG2 cells. The test is classed as functional, organism-based. An outline of the steps:
as §1

In test [9] the test system is Hepatitis B virus. The test is described as follows: Inhibition of HBV replication with RT M309L substitution from Lamivudine refractory patient transfected into HepG2 cells. The test is classed as functional, organism-based. An outline of the steps: as §1
Test [10] relates to Hepatitis B virus. The test is described as follows: Inhibition of HBV replication with RT D263G substitution from Lamivudine refractory patient transfected into HepG2 cells. The test is classed as functional, organism-based. The method in brief: as §1
The subject of test [11] is Hepatitis B virus. The test is described as follows: Inhibition of HBV replication with RT G295S substitution and L80I, M204I background from Lamivudine refractory patient transfected into HepG2 cells. The test is classed as functional. An outline of the steps:
as §1

Test [12] deals with Hepatitis B virus. The test is described as follows: Inhibition of HBV replication with RT V27A substitution and L180M, M204V background from Lamivudine refractory patient transfected into HepG2 cells. The test is classed as functional. The method in brief: as §1
Test [13] concerns Hepatitis B virus. The test is described as follows: Inhibition of HBV replication with RT A200V substitution and L180M, M204I background from Lamivudine refractory patient transfected into HepG2 cells. The test is classed as functional, organism-based. An outline of the steps: as §1
For test [14], the system named is Hepatitis B virus. The test is described as follows: Inhibition of HBV replication with RT V224A substitution and V173L, L180M, M204V background from Lamivudine refractory patient transfected into HepG2 cells. The test is classed as functional. An outline of the steps:
as §1

The test system of test [15] is Hepatitis B virus. The test is described as follows: Inhibition of HBV replication with RT S78T substitution from Lamivudine refractory patient transfected into HepG2 cells. The test is classed as functional, organism-based. An outline of the steps: as §1
Test [16] relates to Hepatitis B virus. The test is described as follows: Inhibition of HBV replication with RT C188S substitution and L80I, L180T, M204V background from Lamivudine refractory patient transfected into HepG2 cells. The test is classed as functional, organism-based. The method in brief: as §1
The test system of test [17] is Hepatitis B virus. The test is described as follows: Inhibition of HBV replication with RT I53F substitution and V173F, L180M, M204V background from Lamivudine refractory patient transfected into HepG2 cells. The test is classed as functional, organism-based. The method in brief:
as §1

The subject of test [18] is Hepatitis B virus. The test is described as follows: Inhibition of HBV replication with RT L228P substitution and M204I background from Lamivudine refractory patient transfected into HepG2 cells. The test is classed as functional. An outline of the steps: as §1

With `C=C1[C@H](CO)[C@@H](O)C[C@@H]1n1cnc2c(=O)[nH]c(N)nc21.O` [ENTECAVIR], the EC50 was found to be 0.0453 µM in [1]; 0.0329 µM in test [2]; 0.0076 µM in test [3]; 0.011 µM in [4]; 0.0142 µM in test [5]; 0.033 µM in test [8]. In addition, the EC50 in test [9] was determined as 0.004 µM; in [10], 0.0058 µM; in test [13] it was 0.0102 µM; in [15], 0.0024 µM; in [16], 0.0312 µM; in test [17], 0.0223 µM. The Inhibition in [6], in [7], in test [11], in test [12], in [14] and in test [18] was less than 10% each time.

By EC50 is commonly meant the concentration needed to bring the measured effect to its halfway point. A lower EC50 goes with an effect from little substance. What is called Inhibition is the relative decrease from the control value, in per cent. High values mean a strong effect, low ones a weak effect.
